These results are taken from ChEMBL document CHEMBL3813641, “Prediction and verification of novel peptide targets of protein tyrosine phosphatase 1B” (Bioorg Med Chem, 2016).

Substrate in data set [1]: NCCCC[C@H](NC(=O)[C@H](CCCCN)NC(=O)[C@@H]1CCCN1C(=O)[C@H](Cc1ccc(O)cc1)NC(=O)[C@H]1CCCN1C(=O)[C@H](CCCCN)NC(=O)[C@H](CCCCN)NC(=O)[C@H](CCCCN)NC(=O)[C@@H](N)CCCCN)C(=O)O
The data set is described as follows: Ratio of Kcat to Km for recombinant human N-terminal His-tagged PTP1B (1 to 321 residues) expressed in Escherichia coli BL21(DE3) cells.

Substrate in data set [2]: CC[C@H](C)[C@H](NC(=O)[C@@H]1CCCN1C(=O)[C@H](CO)NC(=O)[C@H](CCCCN)NC(=O)[C@H](Cc1ccc(O)cc1)NC(=O)[C@H]1CCCN1C(=O)[C@@H](NC(=O)[C@@H]1CCCN1C(=O)[C@H](CC(N)=O)NC(=O)[C@H](CCC(=O)O)NC(=O)[C@@H](N)CCC(N)=O)[C@@H](C)CC)C(=O)N[C@@H](CC(N)=O)C(=O)O
Description: (§1) Substrate activity at recombinant human N-terminal His-tagged PTP1B (1 to 321 residues) expressed in Escherichia coli BL21(DE3) cells assessed as inorganic phosphate release after 30 mins by spectrophotometric method. In a few lines: (§2)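 Synthetic phosphotyrosine peptides (N-acetylated, C-terminal amide, HPLC-purified) were incubated in vitro with purified PTP1B, and the released inorganic phosphate was detected with the EnzChek phosphate assay kit.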

Substrate in data set [3]: CC[C@H](C)[C@H](N)C(=O)N[C@@H](CCC(=O)O)C(=O)N[C@@H](CC(=O)O)C(=O)N1CCC[C@H]1C(=O)N1CCC[C@@H]1C(=O)N[C@@H](Cc1ccc(O)cc1)C(=O)N1CCC[C@@H]1C(=O)N[C@@H](Cc1ccc(O)cc1)C(=O)NCC(=O)N[C@@H](CC(N)=O)C(=O)N[C@@H](CC(=O)O)C(=O)N[C@@H](CO)C(=O)N[C@@H](CC(=O)O)C(=O)O
The description is as §1. The method in brief: as §2

Substrate in data set [4]: CC[C@H](C)[C@H](NC(=O)[C@@H]1CCCN1C(=O)[C@H](CCC(=O)O)NC(=O)[C@H](C)NC(=O)[C@H](Cc1ccc(O)cc1)NC(=O)[C@H]1CCCN1C(=O)[C@H](CC(N)=O)NC(=O)[C@H](CC(=O)O)NC(=O)[C@H](CO)NC(=O)[C@@H]1CCCN1C(=O)[C@@H](N)CC(=O)O)C(=O)N[C@@H](CC(=O)O)C(=O)O
Described as §1. The method in brief: as §2

Substrate in data set [5]: CC(C)[C@H](NC(=O)[C@H](CC(=O)O)NC(=O)[C@H](CCC(=O)O)NC(=O)[C@H](CC(N)=O)NC(=O)[C@@H](N)CC(=O)O)C(=O)N1CCC[C@@H]1C(=O)N[C@@H](Cc1ccc(O)cc1)C(=O)N[C@H](C(=O)N[C@@H](Cc1ccccc1)C(=O)N[C@@H](CCCCN)C(=O)N[C@H](C(=O)N1CCC[C@H]1C(=O)O)[C@@H](C)O)[C@@H](C)O
The data set is described as §1. The method in brief: as §2

Substrate in data set [6]: C[C@@H](O)[C@H](NC(=O)[C@@H](N)CO)C(=O)N[C@@H](CCC(=O)O)C(=O)N1CCC[C@H]1C(=O)N[C@@H](CCC(N)=O)C(=O)N1CCC[C@@H]1C(=O)N[C@@H](Cc1ccc(O)cc1)C(=O)N[C@@H](CCC(N)=O)C(=O)N1CCC[C@H]1C(=O)NCC(=O)N[C@@H](CCC(=O)O)C(=O)N[C@@H](CC(N)=O)C(=O)O
The data set is described as §1. The method in brief:
as §2

Substrate in data set [7]: CC(C)C[C@@H](N)C(=O)NCC(=O)N[C@@H](CO)C(=O)N[C@@H](CCCNC(=N)N)C(=O)N[C@@H](C)C(=O)N1CCC[C@@H]1C(=O)N[C@H](Cc1ccc(O)cc1)C(=O)N1CCC[C@H]1C(=O)N[C@@H](Cc1cnc[nH]1)C(=O)N[C@H](Cc1ccccc1)C(=O)N[C@H](CS)C(=O)N[C@H](C)C(=O)O
Described as §1. In a few lines:
as §2

Substrate in data set [8]: CC[C@H](C)[C@H](NC(=O)[C@H](CC(=O)O)NC(=O)[C@H](CCC(=O)O)NC(=O)[C@H](CCC(=O)O)NC(=O)[C@@H](N)CCC(=O)O)C(=O)N1CCC[C@@H]1C(=O)N[C@@H](Cc1ccc(O)cc1)C(=O)N[C@@H](CCC(=O)O)C(=O)N[C@H](C(=O)N[C@@H](CC(C)C)C(=O)N1CCC[C@H]1C(=O)N[C@@H](CC(=O)O)C(=O)O)C(C)C
Described as §1. The method in brief: as §2

Substrate in data set [9]: NCCCC[C@H](NC(=O)[C@H](CCCCN)NC(=O)[C@@H]1CCCN1C(=O)[C@H](Cc1ccc(O)cc1)NC(=O)[C@H]1CCCN1C(=O)[C@H](CCCCN)NC(=O)[C@H](CCCCN)NC(=O)[C@H](CCCCN)NC(=O)[C@@H](N)CCCCN)C(=O)O
Described as §1. In a few lines:
as §2

Substrate in data set [10]: CC(C)[C@H](NC(=O)[C@@H](CCCCN)NC(=O)[C@@H](Cc1ccc(O)cc1)NC(=O)[C@H]1CCCN1C(=O)[C@H](Cc1ccc(O)cc1)NC(=O)[C@H]1CCCN1C(=O)[C@H](CCC(=O)O)NC(=O)[C@H](N)CCCCN)C(=O)N[C@H](CCCCN)C(=O)O
Description: Substrate activity at PTP1B (unknown origin). To be noted: Homo sapiens. The method in brief:
as §2

B1: Tyrosine-protein phosphatase non-receptor type 1 (Homo sapiens), P18031 (protein)
chain: MEMEKEFEQIDKSGSWAAIYQDIRHEASDFPCRVAKLPKNKNRNRYRDVSPFDHSRIKLHQEDNDYINASLIKMEEAQRSYILTQGPLPNTCGHFWEMVWEQKSRGVVMLNRVMEKGSLKCAQYWPQKEEKEMIFEDTNLKLTLISEDIKSYYTVRQLELENLTTQETREILHFHYTTWPDFGVPESPASFLNFLFKVRESGSLSPEHGPVVVHCSAGIGRSGTFCLADTCLLLMDKRKDPSSVDIKKVLLEMRKFRMGLIQTADQLRFSYLAVIEGAKFIMGDSSVQDQWKELSHEDLEPPPEHIPPPPRPPKRILEPHNGKCREFFPNHQWVKEETQEDKDCPIKEEKGSPLNAAPYGIESMSQDTEVRSRVVGGSLRGAQAASPAKGEPSLPEKDEDHALSYWKPFLVNMCVATVLTAGAYLCYRFLFNSNT
For B1, in data set [1], the kcat/Km entry is listed as “Not Active”. In addition, the Km was 21.7 µM in data set [2]; 20.1 µM in [3]; 28.5 µM in data set [4]; 17.1 µM in data set [5]; 29.1 µM in data set [6]; more than 300 µM in data set [7]. In addition, the values for the Km in data set [8], in data set [9] and in data set [10] were 14.7 µM, “Not Active” and 12.7 µM, respectively.
